Compound activity from PubChem.
Xi reactivation = activators of inactive X chromosome reactivation, primary screen, imaging, XiGFP fibroblasts, GFP high-content imaging, set 2. 360,000 tested, 0.055% active. XiGFP mouse fibroblasts, % GFP-positive cells imaging, 3 d; cells co-treated with 5-aza-dC sensitizer; scaled so ellipticine positive control = 100%. AID 743238, 2013. activation, % at 7.58 µM;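 active = mean normalized replicate activation at least 10% and every replicate at or above 10%; inconclusive = only one of the two criteria met; inactive = mean below 10% and not all replicates reach 10%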;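 note: 0% = median of on-plate neutral control wells and 100% = ellipticine 6 µM median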
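Assay system – SV40-immortalized XiGFP fibroblast cells, line 68-5-11 · Buffer or medium – DMEM supplemented with 5-aza-dC as sensitizing agent · Dosing – one concentration, pinned · Benchmarks – positive control ellipticine, 6 µM final · Times – 3 days compound exposure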
TROY signal inh = inhibitors of TROY-driven NF-kB signaling, primary screen, Q293 LMP1-TROYcd cells, NF-kB luciferase, uHTS. Q293 LMP1-TROYcd NF-kB luciferase reporter, 4 h. 360,000 tested, 0.98% active. inhibition, % at 10 µM;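 active = compounds whose plate-normalised and pattern-corrected inhibition of the luciferase reporter signal at the single screening dose is 50% or more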
TWEAK-Fn14 inh = inhibitors of TWEAK-Fn14 signaling, primary screen, luciferase reporter cells, uHTS. TWEAK-stimulated Fn14 reporter cells, luciferase luminescence, 8 h. inhibition, % at 10 µM. 360,000 tested, 2% active; in the data active = inhibition above about 50%
CaV13 FRET inh = Primary screen for inhibitors of IQ motif and Ca2+-dependent inactivation inhibitor domain binding in CACNA1D, Förster resonance energy transfer in living cells, … | HEK cells, CFP/YFP FRET ICDI-IQ, plate reader, 10 min; percent FRET-ratio fall versus neutral wells | inhibition, % at 12.3 µM | 340,000 tested, 0.098% active;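 active = mean replicate inhibition of at least 30% and at least 1% of replicates passing that level; inconclusive = only one of the two criteria is met; inactive = neither criterion is met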;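 note: 0% = median of the neutral control wells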
LGR2 inh = inhibitors of bursicon-induced LGR2 CRE-luciferase signal, primary screen, cell-based, HEK293, CRE-luciferase reporter, bursicon stimulation; Drosophila bursicon receptor LGR2 (rickets); bursicon-stimulated, 4 h; inhibition, % at 9.99 µM; 380,000 tested, 0.35% active;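 active = drop in luminescence signal, shown as inhibition above about 50% in the replicate tests, limit read from the data, passing the limit was not always enough; inconclusive = probably only some replicates passing the limit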;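 note: agonist challenge used bursicon conditioned medium at about half maximal strength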
An asterisk follows results filed as active. A selection: hits, their analogues and other compounds. The true share with any hit is near 2%.

How did Cc1ccc(C)c(C(=O)CN2C(=O)c3ccccc3C2=O)c1 do in these assays?
Xi reactivation: 0; TROY signal inh: -29; TWEAK-Fn14 inh: -19; CaV13 FRET inh: -5; LGR2 inh: 8

Results for CO[C@@H]1CN(C)C(=O)c2cc(NS(C)(=O)=O)ccc2OC[C@H](C)N(Cc2ccccn2)C[C@@H]1C ?
Xi reactivation: 0; LGR2 inh: -7

What do the screens show for `CC(=O)c1c(Nc2ccc3c(c2)OCCO3)oc(C)cc1=O`?
Xi reactivation: 0; TROY signal inh: 39; TWEAK-Fn14 inh: 70*; CaV13 FRET inh: -2; LGR2 inh: -78

What do the screens show for `Cc1cc(/C=c2\sc3nc4ccccc4n3c2=O)c(C)n1-c1ccc(C(=O)O)cc1`?
Xi reactivation: 0; TROY signal inh: -12; TWEAK-Fn14 inh: 10; CaV13 FRET inh: -4; LGR2 inh: -18

How did COc1ccc(-c2cc(C(F)(F)F)nc(S(=O)(=O)CCCC(=O)Nc3cc(C)on3)n2)cc1OC do in these assays?
Xi reactivation: 0; TROY signal inh: 52*; TWEAK-Fn14 inh: 96*; CaV13 FRET inh: -3; LGR2 inh: 90*

Results for COc1ccc2c(c1)[nH]c1c(N3CCN(Cc4ccc5c(c4)OCO5)CC3)ncnc12 ?
TROY signal inh: 66*; TWEAK-Fn14 inh: 100*; CaV13 FRET inh: -4

What do the screens show for `CC(C)NC(=O)Nc1ccc2c(c1)CC(=O)N([C@H](C)CO)C[C@H](C)[C@H](CN(C)Cc1ccc(Cl)c(Cl)c1)O2`?
Xi reactivation: 0; LGR2 inh: -10

How did C[C@H]1CCCCO[C@H](CN(C)C(=O)c2ccncc2)[C@@H](C)CN([C@@H](C)CO)C(=O)c2cc(NS(=O)(=O)c3cccs3)ccc2O1 do in these assays?
Xi reactivation: 0; LGR2 inh: -11

How did O=C(Nc1ccccc1)C1=C[C@@H](c2csc3ccccc23)C[C@@H](OCc2ccc(CO)cc2)O1 do in these assays?
Xi reactivation: -1; TROY signal inh: 76*; TWEAK-Fn14 inh: -16; CaV13 FRET inh: -5; LGR2 inh: 12

How did N/C(=N\OC(=O)c1ccccc1Cl)c1ccc(Cl)cc1 do in these assays?
TROY signal inh: 16; TWEAK-Fn14 inh: 32; CaV13 FRET inh: -3

Results for Cc1ccc(NC(=O)CSc2nnc(-c3cccnc3)s2)cc1 ?
Xi reactivation: 0; TROY signal inh: -6; TWEAK-Fn14 inh: 3; CaV13 FRET inh: -3; LGR2 inh: 3

What do the screens show for `CCOC(=O)C1=NNC(C(=O)c2ccc(C)cc2)C1c1ccc(OC)cc1` (configuration not stated)?
TROY signal inh: 6; TWEAK-Fn14 inh: 72*; CaV13 FRET inh: -7

What do the screens show for `Nc1ccc(C(=O)Nc2nc3ccccc3s2)cc1`?
Xi reactivation: 0; TROY signal inh: -13; TWEAK-Fn14 inh: 62*; CaV13 FRET inh: -19; LGR2 inh: -13

What do the screens show for `CC(/C=C1\SC(=S)N(c2ccc(C(=O)O)cc2)C1=O)=C\c1ccccc1`?
Xi reactivation: 0; TROY signal inh: 45; TWEAK-Fn14 inh: 58*; CaV13 FRET inh: -2; LGR2 inh: 13

Results for C[C@H](NC(=O)c1nc[nH]c1C(=O)NCc1ccc(CNC(=O)OC(C)(C)C)cc1)C(=O)OCc1ccccc1 ?
Xi reactivation: 0; TROY signal inh: 57*; TWEAK-Fn14 inh: -1; CaV13 FRET inh: -6; LGR2 inh: 7

Results for O=C1OC2(CCCCC2)OC(=O)C1=CNc1nccs1 ?
TWEAK-Fn14 inh: 55*

How did CC1CN(c2sc(S(C)(=O)=O)nc2S(=O)(=O)c2ccc(Cl)cc2)CC(C)O1 (configuration not stated) do in these assays?
Xi reactivation: 0; TROY signal inh: 20; TWEAK-Fn14 inh: 57*; CaV13 FRET inh: -15; LGR2 inh: 23

What do the screens show for `CCOC(=O)c1nn(-c2ccc3c(c2)CCN3C(C)=O)cc1O`?
TROY signal inh: 20; TWEAK-Fn14 inh: 65*; CaV13 FRET inh: -8; LGR2 inh: 46

How did CC1CCCN(c2sc(S(C)(=O)=O)nc2S(=O)(=O)c2ccc(Cl)cc2)C1 (configuration not stated) do in these assays?
Xi reactivation: 0; TROY signal inh: 19; TWEAK-Fn14 inh: 51*; CaV13 FRET inh: -2; LGR2 inh: 24

Results for CCOC(=O)/C(=C\Nc1ccccc1C(F)(F)F)Sc1ncc(C(F)(F)F)cc1Cl ?
TROY signal inh: -9; TWEAK-Fn14 inh: 12; LGR2 inh: 8

How did CC[n+]1c(/C=C2\Sc3ccccc3N2C)ccc2cccc(C)c21 do in these assays?
Xi reactivation: 105*; TROY signal inh: 64*; TWEAK-Fn14 inh: 85*; CaV13 FRET inh: -173; LGR2 inh: 81*

What do the screens show for `OCC1(CCCc2ccccc2)CCN(C2CCSCC2)CC1`?
Xi reactivation: 0; TROY signal inh: -2; TWEAK-Fn14 inh: -1; CaV13 FRET inh: 6; LGR2 inh: 9

How did COC(=O)c1cc(NC(=O)c2cccnc2)cc(C(=O)OC)c1 do in these assays?
Xi reactivation: 0; TROY signal inh: -27; TWEAK-Fn14 inh: -4; CaV13 FRET inh: -5; LGR2 inh: -5

Results for CCN(CC)S(=O)(=O)c1cc(NC(=O)CN2C(=O)NC(C)(c3ccccc3)C2=O)ccc1C (configuration not stated) ?
Xi reactivation: 0; TROY signal inh: 8; TWEAK-Fn14 inh: -17; CaV13 FRET inh: -3; LGR2 inh: -10

How did COc1ccc(C2=NN(C(=O)c3ccccc3)C(c3ccc(OC)c(OC)c3)C2)c(O)c1 (configuration not stated) do in these assays?
Xi reactivation: 0; TROY signal inh: 10; TWEAK-Fn14 inh: -11; CaV13 FRET inh: -5; LGR2 inh: 3

How did C=C1C(=O)[C@]23C[C@H]1CCC2[C@@]1(C)C(C[C@@H]3O)[C@](C)(C(=O)O)C[C@H](O)[C@@H]1O (some centres not stated) do in these assays?
Xi reactivation: 0; TROY signal inh: -29; TWEAK-Fn14 inh: -9; CaV13 FRET inh: -5; LGR2 inh: 8

Results for N#Cc1ccc(CSc2nc(N)cc(=O)[nH]2)cc1 ?
Xi reactivation: 0; TROY signal inh: 18; TWEAK-Fn14 inh: 72*; CaV13 FRET inh: -3; LGR2 inh: -6

Results for COc1ccccc1-n1cnc2cc(NCc3ccccn3)ccc21 ?
TROY signal inh: 56*; TWEAK-Fn14 inh: 52*; CaV13 FRET inh: -4

Results for Cc1cccc(S(=O)(=O)N2CC[C@@H]3[C@H]2c2cc(-c4ccccc4F)ccc2N(C)[C@H]3CO)c1 ?
Xi reactivation: 0; LGR2 inh: 3

Results for CCN(CC)c1ccc2cc(-c3nc(-c4ccc(OC)cc4)cs3)c(=O)oc2c1 ?
Xi reactivation: 115*; CaV13 FRET inh: -18; LGR2 inh: -13

What do the screens show for `Cc1cccc(N2CCN(C(=O)C3CCN(c4ncnc5c4nc4n5CCCCC4)CC3)CC2)c1C`?
Xi reactivation: 1; TROY signal inh: 65*; TWEAK-Fn14 inh: 80*; CaV13 FRET inh: -4; LGR2 inh: inconclusive

How did O=[N+]([O-])c1ccc(-[n+]2ccc3ccccc3c2)c([N+](=O)[O-])c1 do in these assays?
Xi reactivation: 1; TROY signal inh: -19; TWEAK-Fn14 inh: 57*; CaV13 FRET inh: -5; LGR2 inh: -4
